PAFAH1B3 FP inh = blocks human PAF acetylhydrolase 1B catalytic subunit 3; inhibition, % at 3.39 µM; recombinant PAFAH1B3, FP-rhodamine probe, fluorescence polarization; actives 0.28% (n = 340,000); AID 492972; Q15102;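 active = inhibition above the screen-wide average of all tested compounds plus 3 SD, cut at about 25% in these data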;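 note: 0% = enzyme with DMSO only and 100% = wells lacking PAFAH1B3 protein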
HTRA1 inh = inhibitors of human serine peptidase HTRA1. Q92743. recombinant HTRA1, FP-rhodamine activity-based probe, fluorescence polarization. inhibition, % at 5.96 µM. actives 0.5% (n = 340,000). AID 504803; in the data active = inhibition above about 36%;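 note: 0% = enzyme with DMSO and 100% = wells lacking enzyme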
Target sequence (Q92743 whole entry, looked up): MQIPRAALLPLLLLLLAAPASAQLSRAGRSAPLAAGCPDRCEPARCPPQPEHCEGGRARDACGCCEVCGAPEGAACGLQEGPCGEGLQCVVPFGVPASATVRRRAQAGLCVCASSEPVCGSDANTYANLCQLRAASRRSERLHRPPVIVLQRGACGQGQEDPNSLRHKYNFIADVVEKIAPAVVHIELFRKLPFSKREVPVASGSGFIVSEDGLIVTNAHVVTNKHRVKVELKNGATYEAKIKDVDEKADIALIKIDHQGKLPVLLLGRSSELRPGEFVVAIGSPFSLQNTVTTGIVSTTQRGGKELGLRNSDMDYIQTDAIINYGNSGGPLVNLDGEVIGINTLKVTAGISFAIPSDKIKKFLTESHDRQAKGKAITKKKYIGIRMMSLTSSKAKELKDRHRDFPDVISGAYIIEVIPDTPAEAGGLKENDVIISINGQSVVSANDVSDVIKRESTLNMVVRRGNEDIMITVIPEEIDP
pPAFAH inh = inhibitors of human plasma PAF acetylhydrolase (pPAFAH) | inhibition, % at 3.39 µM | actives 1.5% (n = 330,000) | recombinant pPAFAH, FP-rhodamine probe fluorescence polarization | Q13093 | AID 463082;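 active = inhibition above the mean inhibition across the screen plus 3 SD, cut at about 25% in these data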;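 note: inhibitors block binding of the rhodamine activity-based probe so polarization drops; 0% = enzyme with DMSO and 100% = wells lacking pPAFAH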
mABHD4 FP = ABHD4 (mouse) inhibition, primary FP screen; Q8VD66; purified mABHD4, FP-Rh probe fluorescence polarization; inhibition, % at 8.92 µM; actives 0.54% (n = 370,000); AID 720543;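 active = inhibition exceeding the mean over every tested compound plus 3 SD, cut at about 30% in these data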;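 note: 0% = plate median of compound wells and 100% = S159A mutant with DMSO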
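Doses – 8.92 µM, single dose · Material – wild-type mouse ABHD4 protein · Replication – single well per compound (singlicate) · Measure – percent inhibition of probe binding, normalized to plate controls · Schedule – 45 min compound pre-incubation plus 60 min probe step, 25 °C · Detection – fluorescence polarization with parallel and perpendicular emission, 525/598 nm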
PAFAH1B2 inh = inhibitors of human PAFAH1B2 | P68402 | recombinant PAFAH1B2, FP-rhodamine activity probe, fluorescence polarization | inhibition, % at 3.39 µM | actives 1.2% (n = 340,000);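 active = inhibition above the mean of all tested compounds plus 3 SD, cut at about 24% in these data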;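 note: 0% = enzyme with DMSO and 100% = wells lacking PAFAH1B2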
PAFAH2 FP inh = inhibitors of human PAFAH2; Q99487; recombinant PAFAH2, FP-rhodamine activity probe, fluorescence polarization; inhibition, % at 3.39 µM; actives 0.99% (n = 340,000); AID 492956;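 active = inhibition above the mean over all tested compounds plus 3 SD, cut at about 30% in these data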;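 note: inhibitors block probe labeling of enzyme so polarization drops; 0% = enzyme with DMSO and 100% = wells lacking PAFAH2 protein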
HTRA1 inh conf = HTRA1 (human) inhibition, confirmation. shares compounds with HTRA1 inh. recombinant HTRA1, FP-rhodamine activity-based probe, fluorescence polarization. inhibition, % at 5.96 µM. actives 66% (n = 1,600);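 active = mean inhibition over three repeats above a set limit taken from the earlier primary screen, cut at about 37% in these data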;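 note: 0% = HTRA1 with DMSO and 100% = wells lacking HTRA1; inhibitors block probe binding so polarization drops and inhibition rises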
mABHD4 conf = ABHD4 (mouse) inhibition, FP confirmation. actives 55% (n = 1,800). AID 720658. inhibition, % at 8.92 µM. purified mABHD4, FP-Rh probe fluorescence polarization. shares compounds with mABHD4 FP;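 active = mean inhibition across replicates above the hit cutoff set in the primary screen, cut at about 30% in these data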;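 note: 0% = wild-type ABHD4 with DMSO and 100% = catalytically dead S159A mutant with DMSO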
Starred values were filed as active, the others as inactive; nt = no result shown. Hits are enriched below; roughly 2.8% of the tested compounds scored in any of these assays.

SMILES	PAFAH1B3 FP inh	HTRA1 inh	pPAFAH inh	mABHD4 FP	PAFAH1B2 inh	PAFAH2 FP inh	HTRA1 inh conf	mABHD4 conf
COC(=O)c1ccc(NC(=O)Nc2ccccc2F)cc1	4	-19	-5	-12	-1	-5	nt	nt
N#C/C(=C\c1ccc(O)c(O)c1)C(=O)NCCc1ccccc1	15	71*	27*	51*	64*	36*	93*	33*
COc1cc(OC)c(C2Nc3cccc4cccc(c34)N2)c(OC)c1	15	52*	nt	50*	2	12	19	36*
Oc1ccc(/C=N/N2CCCCC2)c(O)c1O	18	38*	21	31*	5	15	33	15
C/C(=N\NC(=O)c1cccc(N/N=C(\C)c2ccco2)c1)c1ccco1	0	12	nt	16	-8	-4	nt	nt
COc1ccc(-n2ncc(S(=O)(=O)c3ccccc3)c2-c2ccc(Cl)cc2)cc1	2	-29	1	-16	3	0	nt	nt
CNCc1ccccc1Sc1ccc(O)c(O)c1	5	62*	20	35*	3	6	57*	50*
Cc1cccc2sc(NNC(=O)c3cc(=O)c4ccccc4o3)nc12	12	38*	27*	30*	5	8	64*	44*
CCOC(=O)C1CCN(C(=O)CSc2ccc(Cl)cc2)CC1	3	-6	6	2	2	2	nt	nt
Cc1ccc(/C=[N+](\[O-])c2ccc(N(C)C)cc2)c2nsnc12	15	38*	nt	30*	4	1	20	-8
CCOc1ccc(N2C(=O)CSC2=S)cc1	6	-4	-11	-33	-5	-2	nt	nt
O=C(COC(=O)CSc1ccc([N+](=O)[O-])cc1)NCCc1ccccc1	5	2	6	-5	18	2	nt	nt
Oc1ccccc1N=Cc1c(O)ccc2oc3c(c12)CCCC3	7	43*	17	30*	4	14	68*	-5
O=C1C(=O)N(Cc2ccc(-c3ccccc3)cc2)c2ccc(OC(F)(F)F)cc21	nt	nt	nt	3	nt	nt	nt	nt
O=[N+]([O-])c1cc([N+](=O)[O-])c2c(=Nc3ccccc3)n(-c3ccccc3)n(O)c2c1	24	42*	22	55*	17	20	48*	48*
N#Cc1ccc(NC(=O)COC(=O)c2cccc(S(=O)(=O)N3CCCC3)c2)cc1	nt	0	nt	-6	nt	nt	nt	nt
Oc1cccc(/C=N/NC(=S)Nc2cccnc2)c1O	22	42*	16	31*	4	22	24	25
CC(C)c1ccc(O)c(NC(=O)c2ncn[nH]2)c1	3	4	6	14	15	1	nt	nt
O=[N+]([O-])c1ccc2c([N+](=O)[O-])ccc3c2c1CC3	nt	54*	nt	40*	nt	nt	38*	90*
CNc1ccc(Br)cc(C(=O)/C=C/c2ccc(OC)cc2OC)c1=O	18	50*	25*	36*	2	13	17	30*
COCc1ccc(O)c2ncccc12	2	9	4	5	2	-2	nt	nt
O=C(CCc1ccccc1)N[C@H]1[C@@H](O)CCC[C@]12C(=O)N(Cc1ccccc1)c1ccccc12	nt	nt	nt	-3	nt	nt	nt	nt
NNC(=O)c1cc(O)c(O)c(O)c1	10	79*	30*	36*	7	2	21	6
Nc1ccc(N(c2ccccc2)c2ccc(N)cc2)cc1	6	65*	10	39*	8	6	54*	48*
Cc1noc(C)c1COc1ccccc1C(=O)NC(C)CCc1ccccc1 (stereo unspecified)	0	-11	nt	-8	2	-5	nt	nt
O=[N+]([O-])c1ccccc1C1Nc2cccc3cccc(c23)N1	14	51*	18	53*	-3	13	20	55*
O=C(CN1CCCC(O)C1)N1c2ccccc2Sc2ccc(C(F)(F)F)cc21 (stereo unspecified)	-4	-5	7	-6	6	0	nt	nt
Nc1ncn(CC(=O)c2ccccc2)n1	5	2	0	1	3	0	nt	nt
Cc1ccc(S(=O)(=O)N(C)C)cc1NC(=O)COC(=O)CCNS(=O)(=O)c1ccccc1	3	-1	nt	8	11	5	nt	nt
O=c1c(O[C@H]2O[C@@H](CO)[C@H](O)[C@@H](O)[C@@H]2O)c(-c2ccc(O)cc2)oc2cc(O)cc(O)c12	2	13	-3	-8	3	2	nt	nt
